The source of these data is PMC9732910 (Genes & Development, 2022).

Entries after “also recorded” stand apart in the source; their conditions may differ. *1 amine or outer side, *2 acyl side, *3 side chain or, on linkers, in order; H or OH if unused. Where a SMILES comes first, the peptide text is derived from it. Bridges are numbered along the chain shown (N, C = ends). Primed or numbered codes have the meaning given here. Where no end group is shown, it is not given here. The star is where a group is joined. Lys(Biotin) = O=C(CCCC[C@@H]1SC[C@@H]2NC(=O)N[C@@H]21)NCCCC[C@H](N[*:1])C(=O)[*:2]; PEG3′ = PEG3 spacer coupled to the N-terminus before Fmoc-Lys(Biotin); FITC = O=C1OC2(c3ccc(O)cc3Oc3cc(O)ccc32)c2ccc(NC(=S)*)cc21; mXylylene = c1cc(C[*:1])cc(C[*:2])c1 A value given as a limit tells only on which side of the number the result lay.

Series [1] concerns the target T1, KLHL20 (Homo sapiens, UniProt Q9Y2M5).
T1 sequence (Q9Y2M5 1-609): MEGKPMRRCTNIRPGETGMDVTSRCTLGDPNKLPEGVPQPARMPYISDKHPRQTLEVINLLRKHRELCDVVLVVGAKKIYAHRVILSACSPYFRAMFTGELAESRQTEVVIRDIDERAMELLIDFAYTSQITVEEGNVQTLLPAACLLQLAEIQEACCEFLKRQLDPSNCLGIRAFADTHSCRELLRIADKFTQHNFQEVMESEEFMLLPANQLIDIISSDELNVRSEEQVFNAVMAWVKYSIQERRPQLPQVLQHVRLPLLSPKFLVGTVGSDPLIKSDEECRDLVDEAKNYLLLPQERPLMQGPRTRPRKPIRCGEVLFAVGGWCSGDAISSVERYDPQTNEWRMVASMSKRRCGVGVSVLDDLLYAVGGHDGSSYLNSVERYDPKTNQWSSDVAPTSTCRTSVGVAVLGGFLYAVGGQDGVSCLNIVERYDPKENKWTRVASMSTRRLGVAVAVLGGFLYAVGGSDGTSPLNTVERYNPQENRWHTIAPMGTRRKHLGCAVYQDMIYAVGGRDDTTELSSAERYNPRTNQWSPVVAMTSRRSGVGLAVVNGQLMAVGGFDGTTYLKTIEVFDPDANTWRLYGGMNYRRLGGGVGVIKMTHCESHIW
Format: binding. The settings on record: PC3 lysates, immobilized compound. In short, it runs like this: (§1)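 Biotinylated test compound (430 nM) was captured on BSA-blocked NeutrAvidin magnetic beads for 1 h at 4°C. Beads were incubated with PC3 lysate diluted 1:7 to 1.6 mg/mL total protein in TBS, 1 mM DTT, 0.1% BSA and protease/phosphatase inhibitors for 1 h at 4°C. After three TBS/DTT/BSA washes, bound proteins were eluted in Laemmli buffer with 5% BME for Western blotting.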

Another series concerns BRD2, BRD3, and BRD4. The series is described as follows: Degradation of BET proteins BRD2, BRD3 and BRD4 in PC3 cells. Format: cell-based, human. The settings on record: 5 μM, 4 h. In short, it runs like this:
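PC3 cells in DMEM with 10% FBS were plated in 24-well plates 24 h before dosing. They got fresh medium with 5 μM test compound or reference degraders, or DMSO as reference, for 4 h. Cells were washed in TBS/0.05% Tween 20 and lysed in Tris pH 7.5, NaCl, deoxycholate, glycerol, Triton X-100 and inhibitor buffer. BET proteins were read by Western blot.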

The subject of a further series is PC3 cells. The series is described as follows: Cell proliferation, CellTiter-Glo 2.0, PC3. In kind it is cell-based, human. As to conditions: PC3, 24, 72, and 96 h. In outline:
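PC3 prostate cancer cells in DMEM with 10% FBS were seeded in 96-well plates at 50% confluency 24 h beforehand. They were switched to fresh medium with different concentrations of test compound or reference degraders (DMSO-volume negative control) for 24, 72 and 96 h. Cell titre was measured by CellTiter-Glo 2.0 luminescence; SD, N = 3.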

For another series, the system named is MDA-MB-231 cells. The series is described as follows: Cell proliferation, CellTiter-Glo 2.0, MDA-MB-231. The settings on record: MDA-MB-231, 24h, 72h and 96h. Format: cell-based, human. In short, it runs like this:
(§2)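 Cells kept in DMEM with 10% FBS and seeded in 96-well plates at 50% confluency 24 h before treatment. Medium was then replaced with fresh medium holding the test compound at varying concentrations, or an equal volume of DMSO as negative control. Viable cell titre was read at the end of treatment by CellTiter-Glo 2.0 luminescence.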
Background: Cellular ATP, detected with luciferase, serves as a proxy for viable cell number.

The subject of the next series is hTERT-BJ1 cells. In words: Cytotoxicity in normal human cell line, CellTiter-Glo 2.0. Format: cell-based. The settings on record: hTERT-BJ1, 24h, 72h and 96h. In outline: as §2
The next series addresses T2, KLHL20^K498A (Homo sapiens, UniProt Q9Y2M5, K498A).
T2 sequence (Q9Y2M5 317-603 K498A): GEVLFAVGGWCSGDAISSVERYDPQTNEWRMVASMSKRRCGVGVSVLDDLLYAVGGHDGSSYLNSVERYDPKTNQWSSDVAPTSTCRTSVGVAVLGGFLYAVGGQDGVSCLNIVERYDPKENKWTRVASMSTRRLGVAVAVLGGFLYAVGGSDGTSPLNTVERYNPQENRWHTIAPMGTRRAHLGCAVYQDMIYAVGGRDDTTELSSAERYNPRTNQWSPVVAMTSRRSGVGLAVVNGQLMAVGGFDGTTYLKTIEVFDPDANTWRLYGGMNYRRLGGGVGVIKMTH
In words: FP binding to KLHL20 Kelch mutant K498A. The settings on record: FITC-labeled BTR2000. In short, it runs like this: (§3)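 His-tagged wild-type or quick-change point-mutant KLHL20 Kelch domain was expressed in E. coli Rosetta (DE3) (0.3 mM IPTG, 18°C overnight). It was Ni-NTA purified and dialysed into TBS pH 7.5 with 1 mM DTT. Protein at 0–15 μM was incubated with 20 nM FITC-labelled peptide for 30 min at 4°C in 1× TBS/1 mM DTT. FP was read at 485/528 nm; LAAAV peptide served as negative control.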

For the next series, the target named is T3, KLHL20^H499G (Homo sapiens, UniProt Q9Y2M5, H499G).
T3 sequence (Q9Y2M5 317-603 H499G): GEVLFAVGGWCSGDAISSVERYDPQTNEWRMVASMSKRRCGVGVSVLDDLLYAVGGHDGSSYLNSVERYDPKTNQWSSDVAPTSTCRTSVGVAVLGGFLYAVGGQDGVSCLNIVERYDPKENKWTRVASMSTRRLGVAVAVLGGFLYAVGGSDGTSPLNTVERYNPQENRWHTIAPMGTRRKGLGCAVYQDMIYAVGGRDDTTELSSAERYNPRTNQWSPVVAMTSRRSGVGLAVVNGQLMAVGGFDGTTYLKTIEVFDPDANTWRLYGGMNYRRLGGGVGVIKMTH
In words: FP binding to KLHL20 Kelch mutant H499G. As to conditions: FITC-labeled BTR2000.

For another series, the target named is T4, KLHL20^L592G (Homo sapiens, UniProt Q9Y2M5, L592G).
T4 sequence (Q9Y2M5 317-603 L592G): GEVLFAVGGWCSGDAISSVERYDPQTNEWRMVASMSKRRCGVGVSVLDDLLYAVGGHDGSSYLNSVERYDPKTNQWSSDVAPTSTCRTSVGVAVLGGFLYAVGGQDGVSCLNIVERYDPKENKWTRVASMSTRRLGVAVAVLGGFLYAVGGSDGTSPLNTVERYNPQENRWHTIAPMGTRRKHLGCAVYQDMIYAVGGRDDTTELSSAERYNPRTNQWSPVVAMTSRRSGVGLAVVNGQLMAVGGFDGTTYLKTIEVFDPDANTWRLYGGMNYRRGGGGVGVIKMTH
The series is described as follows: FP binding to KLHL20 Kelch mutant L592G. The settings on record: FITC-labeled BTR2000. In outline: as §3

Another series has as its target T5, KLHL12 (Homo sapiens, UniProt Q53G59).
T5 sequence (Q53G59 1-568): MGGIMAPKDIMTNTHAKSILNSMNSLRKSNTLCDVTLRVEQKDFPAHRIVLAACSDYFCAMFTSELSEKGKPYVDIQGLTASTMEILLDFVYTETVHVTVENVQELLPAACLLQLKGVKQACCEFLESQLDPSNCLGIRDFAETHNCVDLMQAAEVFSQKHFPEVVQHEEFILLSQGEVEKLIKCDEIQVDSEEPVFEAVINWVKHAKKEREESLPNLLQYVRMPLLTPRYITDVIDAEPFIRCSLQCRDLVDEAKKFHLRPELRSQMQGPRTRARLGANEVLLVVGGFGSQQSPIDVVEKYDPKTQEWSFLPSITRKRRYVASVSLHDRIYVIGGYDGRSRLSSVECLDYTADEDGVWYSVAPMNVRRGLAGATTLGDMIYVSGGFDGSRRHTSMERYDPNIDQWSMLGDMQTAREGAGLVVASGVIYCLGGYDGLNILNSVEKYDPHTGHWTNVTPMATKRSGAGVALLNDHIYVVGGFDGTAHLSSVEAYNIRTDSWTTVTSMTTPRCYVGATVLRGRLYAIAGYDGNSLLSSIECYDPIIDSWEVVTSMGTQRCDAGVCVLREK
In kind it is binding. The settings on record: PC3 lysates, immobilized compound. In outline: as §1

Series [2] deals with T1, KLHL20. In words: MS-based proteomics of pull-down eluates from PC3 lysates. In kind it is binding. As to conditions: N = 3, control called PGL control in Table S1. In short, it runs like this: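 NeutrAvidin Dynabeads were blocked with 0.1% BSA for 2 h at 4°C and loaded with 430 nM biotinylated compound for 1 h at 4°C. PC3 lysate (1:7 diluted, 1.6 mg/mL total protein, TBS/1 mM DTT/0.1% BSA/inhibitors) was bound for 1 h at 4°C. Beads were washed three times, eluted in Laemmli/5% BME and in-gel trypsin-digested. Eluates were analysed by LC-MS/MS with label-free quantification.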

The target in a further series is T6, KLHL20 Kelch domain (human, UniProt Q9Y2M5 317-603).
T6 sequence (looked up): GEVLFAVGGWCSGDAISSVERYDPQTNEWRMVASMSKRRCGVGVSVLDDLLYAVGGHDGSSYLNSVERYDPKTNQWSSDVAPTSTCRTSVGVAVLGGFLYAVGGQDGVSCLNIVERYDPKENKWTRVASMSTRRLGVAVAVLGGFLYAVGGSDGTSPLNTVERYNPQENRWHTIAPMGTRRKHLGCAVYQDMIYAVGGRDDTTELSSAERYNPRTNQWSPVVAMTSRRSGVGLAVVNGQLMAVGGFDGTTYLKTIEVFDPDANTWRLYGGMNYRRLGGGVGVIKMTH
In words: fluorescence polarisation. (In general: Fluorescence polarisation rises when a labelled molecule tumbles more slowly, as on binding a larger partner.)

Take “CPGAC: cyclized double-mutant of BTR2000 used as pull-down control ({Lys(Biotin)-PEG3′}-CPGAC-NH2; linker 1-5 via mXylylene)”: the “enrichment / binding of KLHL20 in pull-down” value (shortened to “enrichment / binding of KLHL20”) with KLHL20 [1] was “no binding to KLHL20”. The same measure, in the same setting: as for “cyclized CPDAC: BTR2000 with the leucine mutated; KLHL20-binding deficient cyclized peptide (CPDAC-NH2; linker 1-5 via mXylylene)”, the entry is “no binding to KLHL20”. Consider `Cc1ncsc1-c1ccc(CNC(=O)[C@@H]2C[C@@H](O)CN2C(=O)[C@@H](NC(=O)COCCOCCOCCNC(=O)C[C@@H]2N=C(c3ccc(Cl)cc3)c3c(sc(C)c3C)-n3c(C)nnc32)C(C)(C)C)cc1` [MZ1], for which, in the series with BRD2, BRD3, and BRD4, the BET protein degradation result is “showed efficacy”. In addition, the cell growth inhibition entry with PC3 cells and with MDA-MB-231 cells was “higher efficiency than BTR2004” throughout. Moreover, the normal cell cytotoxicity result with hTERT-BJ1 cells was “some degree of cytotoxicity”.

Turning to `COc1cc(C(=O)NCCOCCOCCOCCNC(=O)C[C@@H]2N=C(c3ccc(Cl)cc3)c3c(sc(C)c3C)-n3c(C)nnc32)ccc1NC(=O)[C@@H]1N[C@@H](CC(C)(C)C)[C@](C#N)(c2ccc(Cl)cc2F)[C@H]1c1cccc(Cl)c1F` [A1874], the BET protein degradation entry with BRD2, BRD3, and BRD4 is “not effective; also recorded: ineffective”. `Cc1sc2c(c1C)C(c1ccc(Cl)cc1)=N[C@@H](CC(=O)NCCCCNC(=O)COc1cccc3c1C(=O)N(C1CCC(=O)NC1=O)C3=O)c1nnc(C)n1-2` (stereo partly shown) [dBET1]: in the series with BRD2, BRD3, and BRD4, the BET protein degradation result is reported as “showed efficacy”. The normal cell cytotoxicity result in the series on hTERT-BJ1 cells is listed as “some degree of cytotoxicity”. Regarding `CC(C)C[C@@H]1NC(=O)[C@H](CC(=O)O)NC(=O)[C@@H]2CCCN2C(=O)[C@@H](NC(=S)Nc2ccc3c(c2)C(=O)OC32c3ccc(O)cc3Oc3cc(O)ccc32)CSCc2cccc(c2)CSC[C@@H](C(N)=O)NC1=O` [BTR2000] ({FITC}-CPDLC-NH2; linker 1-5 via mXylylene), on KLHL20^K498A, the “binding to KLHL20^K498A relative to wild type” value was “important for BTR2000 binding”. The “binding to KLHL20 H499 mutant relative to wild type” value at KLHL20^H499G is “more prominent loss in binding”. Moreover, on KLHL20^L592G, the “binding to KLHL20^L592G relative to wild type” value is on record as “more prominent loss in binding”. The “enrichment / binding of KLHL20” value at KLHL20 [1] is given as “successfully enriched KLHL20”. Besides, the “enrichment of KLHL12 in pull-down” value on KLHL12 is on record as “not KLHL12”. The “log2 fold change BTR2000/CPGAC of KLHL20” value at KLHL20 [2] was 11.

On to “cyclized CPGLC: BTR2000 with the aspartic acid mutated; KLHL20-binding deficient cyclized peptide ({Lys(Biotin)-PEG3′}-CPGLC-NH2; linker 1-5 via mXylylene)”, for which, in the series with KLHL20 [1], the “enrichment / binding of KLHL20” value is reported as “no binding to KLHL20”. In the case of {FITC}-LPDLV-NH2 [FITC-labeled linear LPDLV peptide], the Kd in the series with KLHL20 Kelch domain is over 5000 nM. Still for that read-out and setting: next, {FITC}-CPDLVC-NH2 (linker 1-6 via mXylylene) [FITC-labeled macrocycle CPDLVC]: about 600 nM; {FITC}-CPDLC-NH2 (linker 1-5 via mXylylene) [FITC-labeled BTR2000 (macrocycle CPDLC)]: about 600 nM.

One may read the Kd as a measure of binding affinity in units of concentration. Low values mean tighter binding, high ones weaker binding.
